The target in data set [1] is T1, Intercellular adhesion molecule (ICAM-1), Integrin alpha-L/beta-2 (Homo sapiens, UniProt P05107+P20701). Briefly: Dissociation constant for human Lymphocyte function associated antigen 1 in LFA-1/ICAM-1 binding assay. In kind it is protein-complex assay.
Data set [2] concerns the target T1, Intercellular adhesion molecule (ICAM-1), Integrin alpha-L/beta-2. Nature of the data set: Dissociation constant for human Lymphocyte function associated antigen1 in LFA-1/ICAM-1 binding assay.
Data set [3] has the same target. Nature of the data set: Dissociation constant against human Lymphocyte function associated antigen1 in LFA-1/ICAM-1 binding assay. It counts as protein-complex assay.
Data set [4] is described as follows: Concentration of compound required for 50% inhibition of aggregation of JY cell lines. It counts as functional, cell-based. The settings on record: Homo sapiens.
In data set [5] the test system is Cell line. Nature of the data set: cells. The settings on record: Homo sapiens, Blood. It counts as functional, cell-based.
For a further data set, the species on record is Mus musculus. Nature of the data set: tissue or blood. It counts as functional, organism-based.
Data set [6] in a line: Concentration required for inhibition of aggregation of JY cell line. In kind it is functional, cell-based. As to conditions: Homo sapiens.
A short description of data set [7]: Maximum plasma concentration present after 4 hours of administration of compound of at 100 mg/kg. In kind it is ADME, organism-based, Homo sapiens. On the set-up: dose 100 mg/kg. The settings on record: read-out: Concentration. The method, boiled down:
(§1)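 Mice in the SEB-induced IL-2 production experiment were dosed orally at 30 or 100 mg/kg. Plasma drug concentration was measured 4 h after dosing and reported in ng/mL.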

Data set [8] relates to Cell line. Briefly: Concentration required for irreversible binding to human liver microsomes. It counts as functional.
A short description of data set [9]: Maximum plasma concentration present after 4 hours of administration of compound of at 30 mg/kg. As to conditions: read-out: Concentration. The arrangement: dose 30 mg/kg. In kind it is ADME, organism-based, Homo sapiens.
For data set [10], the target named is T1, Intercellular adhesion molecule (ICAM-1), Integrin alpha-L/beta-2. Nature of the data set: Dissociation constant for human Lymphocyte function-associated antigen-1 in LFA-1/ICAM-1 binding assay. In kind it is protein-complex assay.
The nature of data set [11]: Maximum plasma concentration present after 4 hours of administration of compound of concentration 100 mg/kg. It counts as ADME, organism-based, Homo sapiens. On the set-up: dose 100 mg/kg. As to conditions: read-out: Concentration. The method, boiled down: as §1
A short description of data set [12]: Maximum plasma concentration present after 4 hours of administration of compound at 30 mg/kg. It counts as ADME, organism-based, Homo sapiens. On the set-up: dose 30 mg/kg. As to conditions: read-out: Concentration.
Data set [13] can be described thus: Concentration required to inhibit aggregation of JY cells. As to conditions: Homo sapiens. It counts as functional, cell-based.

T1 sequence (P20701 whole entry): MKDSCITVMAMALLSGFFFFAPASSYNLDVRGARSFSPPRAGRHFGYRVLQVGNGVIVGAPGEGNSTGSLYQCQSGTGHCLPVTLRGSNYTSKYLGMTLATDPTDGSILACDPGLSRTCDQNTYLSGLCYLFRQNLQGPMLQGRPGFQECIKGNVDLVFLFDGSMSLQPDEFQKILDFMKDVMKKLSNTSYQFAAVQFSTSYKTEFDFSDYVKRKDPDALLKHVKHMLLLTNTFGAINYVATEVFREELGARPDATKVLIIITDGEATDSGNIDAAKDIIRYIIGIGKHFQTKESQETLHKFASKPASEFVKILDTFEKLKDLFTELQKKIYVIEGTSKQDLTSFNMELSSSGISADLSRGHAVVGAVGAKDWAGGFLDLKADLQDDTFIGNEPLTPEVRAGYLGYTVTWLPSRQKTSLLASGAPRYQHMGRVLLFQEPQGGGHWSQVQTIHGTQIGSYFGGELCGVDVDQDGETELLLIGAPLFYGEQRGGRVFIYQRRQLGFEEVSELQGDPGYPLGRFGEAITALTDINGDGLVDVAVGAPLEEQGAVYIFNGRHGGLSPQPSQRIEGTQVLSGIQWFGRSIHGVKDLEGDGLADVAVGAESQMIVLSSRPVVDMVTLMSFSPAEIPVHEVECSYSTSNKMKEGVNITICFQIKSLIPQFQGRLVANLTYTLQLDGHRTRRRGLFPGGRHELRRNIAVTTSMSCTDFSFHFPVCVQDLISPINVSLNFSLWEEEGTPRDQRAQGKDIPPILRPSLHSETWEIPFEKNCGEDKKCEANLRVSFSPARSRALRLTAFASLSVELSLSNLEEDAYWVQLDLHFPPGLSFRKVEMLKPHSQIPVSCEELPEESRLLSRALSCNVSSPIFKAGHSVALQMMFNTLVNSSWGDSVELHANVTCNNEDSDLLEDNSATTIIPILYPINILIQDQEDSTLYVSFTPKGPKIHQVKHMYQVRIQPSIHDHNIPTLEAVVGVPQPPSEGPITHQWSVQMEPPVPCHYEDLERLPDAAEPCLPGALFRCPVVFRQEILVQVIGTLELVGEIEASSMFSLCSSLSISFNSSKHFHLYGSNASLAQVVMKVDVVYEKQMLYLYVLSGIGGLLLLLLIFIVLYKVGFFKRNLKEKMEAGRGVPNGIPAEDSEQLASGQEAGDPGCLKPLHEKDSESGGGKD
T1 sequence (P05362 whole entry, further chain): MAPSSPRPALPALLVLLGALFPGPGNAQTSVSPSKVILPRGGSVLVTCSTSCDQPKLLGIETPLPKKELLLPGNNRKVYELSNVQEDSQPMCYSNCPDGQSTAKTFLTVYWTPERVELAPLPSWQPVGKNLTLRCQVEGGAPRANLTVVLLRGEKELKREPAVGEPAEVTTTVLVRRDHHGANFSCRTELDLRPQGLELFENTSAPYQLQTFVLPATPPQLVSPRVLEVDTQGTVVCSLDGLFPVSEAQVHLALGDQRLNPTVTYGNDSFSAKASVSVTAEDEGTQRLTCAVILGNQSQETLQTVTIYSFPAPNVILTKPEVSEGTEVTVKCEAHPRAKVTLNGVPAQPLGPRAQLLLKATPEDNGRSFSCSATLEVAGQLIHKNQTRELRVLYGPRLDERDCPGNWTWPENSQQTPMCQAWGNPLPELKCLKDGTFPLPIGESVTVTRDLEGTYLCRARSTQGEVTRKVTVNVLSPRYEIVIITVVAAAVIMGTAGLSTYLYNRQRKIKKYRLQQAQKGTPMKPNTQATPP
T1 sequence (P05107 whole entry): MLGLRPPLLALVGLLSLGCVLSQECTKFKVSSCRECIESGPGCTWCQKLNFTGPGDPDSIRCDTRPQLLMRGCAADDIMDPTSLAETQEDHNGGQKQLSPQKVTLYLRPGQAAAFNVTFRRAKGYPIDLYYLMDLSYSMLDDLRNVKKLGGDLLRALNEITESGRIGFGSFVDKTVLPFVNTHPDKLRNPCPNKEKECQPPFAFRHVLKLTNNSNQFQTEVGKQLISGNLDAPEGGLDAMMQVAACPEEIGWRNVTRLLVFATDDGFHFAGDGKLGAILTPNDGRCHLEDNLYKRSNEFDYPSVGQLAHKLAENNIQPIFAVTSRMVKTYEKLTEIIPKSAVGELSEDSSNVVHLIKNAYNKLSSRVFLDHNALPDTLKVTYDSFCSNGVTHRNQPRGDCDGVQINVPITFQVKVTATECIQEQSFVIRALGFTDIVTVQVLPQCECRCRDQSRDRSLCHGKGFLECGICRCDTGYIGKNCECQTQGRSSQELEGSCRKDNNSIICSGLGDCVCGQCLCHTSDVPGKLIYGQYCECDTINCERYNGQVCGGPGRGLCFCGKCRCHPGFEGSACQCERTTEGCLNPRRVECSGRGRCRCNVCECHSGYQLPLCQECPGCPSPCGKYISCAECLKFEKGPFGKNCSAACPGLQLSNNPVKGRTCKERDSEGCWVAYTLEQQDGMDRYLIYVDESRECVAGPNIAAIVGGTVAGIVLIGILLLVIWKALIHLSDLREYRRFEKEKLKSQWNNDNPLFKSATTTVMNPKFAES

`COCCCS(=O)(=O)c1cnc2n1[C@](C)(Cc1ccc(Br)cc1)C(=O)N2c1cc(Cl)cc(Cl)c1`: the Kd in data set [1] was found to be 20 nM.

In data set [1], `CC1(Cc2ccc(Br)cc2)C(=O)N(c2cc(Cl)cc(Cl)c2)c2nc(I)cn21` (centres undefined) registered a Kd of more than 20000 nM.

The compound `CC1(Cc2ccc(Br)cc2)C(=O)N(c2cc(Cl)cc(Cl)c2)c2nnnn21` (centres undefined) gave a Kd in [1] of 110 nM.

`CC1(Cc2ccc(Br)cc2)C(=O)N(c2cc(Cl)cc(Cl)c2)c2ncc(I)n21` (centres undefined): the Kd in [1] stood at 410 nM.

Compound `CC1(Cc2ccc(Br)cc2)C(=O)N(c2cc(Cl)cc(Cl)c2)c2nc(Br)cn21` (centres undefined) showed a Kd in data set [1] of 630 nM.

As to `C[C@@]1(Cc2ccc(Br)cc2)C(=O)N(c2cc(Cl)cc(Cl)c2)c2ncc(S(=O)(=O)CCCO)n21`, the Kd in data set [1] was determined as 10 nM; in [2], 10 nM; in [3], 100 nM. In addition, the results for the IC50 (in data set [4]; with Cell line [5]) were 90 nM and 10400 nM, respectively.

Regarding `C[C@@]1(Cc2ccc(Br)cc2)C(=O)N(c2cc(Cl)cc(Cl)c2)c2ncc(S(=O)(=O)CCCCO)n21`, the Kd in data set [1] was 10 nM.

For `CC1(Cc2ccc(Br)cc2)C(=O)N(c2cc(Cl)cc(Cl)c2)c2ncc(C#N)n21` (centres undefined), in [1], the affinity, expressed as Kd, was 190 nM.

Compound `Cc1cnc2n1C(C)(Cc1ccc(Br)cc1)C(=O)N2c1cc(Cl)cc(Cl)c1` (centres undefined) registered a Kd in data set [1] of 340 nM.

Take `CC(=O)NCCCS(=O)(=O)c1cnc2n1[C@](C)(Cc1ccc(Br)cc1)C(=O)N2c1cc(Cl)cc(Cl)c1`: the Kd in [1] was determined as 30 nM; in [3], 70 nM. The IC50 turned out to be 9500 nM in the data set listed under Mus musculus, 350 nM in data set [4] and 9500 nM in the data set on Cell line [5].

On to `CC1(Cc2ccc(Br)cc2)C(=O)N(c2cc(Cl)cc(Cl)c2)c2nncn21` (centres undefined), for which the Kd in data set [1] turned out to be 40 nM. This counts as double-digit nanomolar.

In the case of `CC1(Cc2ccc(Br)cc2)C(=O)N(c2cc(Cl)cc(Cl)c2)c2ncc(S(C)(=O)=O)n21` (centres undefined), the Kd in data set [1] worked out at 70 nM.

For the compound `C[C@@]1(Cc2ccc(Br)cc2)C(=O)N(c2cc(Cl)cc(Cl)c2)c2ncc(S(=O)(=O)CCO)n21`, the Kd in data set [1] was 40 nM.

`C[C@@]1(Cc2ccc(Br)cc2)C(=O)N(c2cc(Cl)cc(Cl)c2)c2nccn21` returned a Kd in [1] of 10 nM. Also, in data set [6], half-maximal inhibition (IC50) required 1200 nM. For the same compound, the Cmax in data set [7] is 155 ng/mL; in data set [9], 25 ng/mL. Besides, the Activity in the data set with Cell line [8] amounted to 114 pM/min/ml.

`CC1(Cc2ccc(Br)cc2)C(=O)N(c2cc(Cl)cc(Cl)c2)c2nc(S(C)(=O)=O)cn21` (centres undefined) gave a Kd in data set [1] of 920 nM.

As to `C[C@@]1(Cc2ccc(Br)cc2)C(=O)N(c2cc(Cl)cc(Cl)c2)c2ncc(S(=O)(=O)N3CCOCC3)n21`, in data set [1], the Kd was determined as 20 nM.

Compound `C[C@@]1(Cc2ccc(Br)cc2)C(=O)N(c2cc(Cl)cc(Cl)c2)c2ncc(S(=O)(=O)CCCN)n21` came in with a Kd in [1] of 170 nM.

Turning to `C[C@@]1(Cc2ccc(Br)cc2)C(=O)N(c2cc(Cl)cc(Cl)c2)c2ncc(S(=O)(=O)N3CCNCC3)n21`, the values for the Kd in data set [1] and in data set [3] were 50 nM and 400 nM, respectively. In addition, the results for the IC50 (in the data set listed under Mus musculus; in [4]; in the data set with Cell line [5]) were 27800 nM, 380 nM and 27800 nM, respectively.

The compound `CC(=O)OCCCCS(=O)(=O)c1cnc2n1[C@](C)(Cc1ccc(Br)cc1)C(=O)N2c1cc(Cl)cc(Cl)c1` gave a dissociation constant Kd in [1] of 30 nM.

Turning to `C[C@@]1(Cc2ccc(Br)cc2)C(=O)N(c2cc(Cl)cc(Cl)c2)c2ncc(S(=O)(=O)N3CCC(O)CC3)n21`, the Kd in data set [1] was 8 nM; in data set [10] it was 9 nM; in [3], 40 nM. The values for the IC50 (in the data set listed under Mus musculus; in [4]; in the data set with Cell line [5]) were 4600 nM, 30 nM and 4600 nM, respectively.

Compound `CNCCCS(=O)(=O)c1cnc2n1[C@](C)(Cc1ccc(Br)cc1)C(=O)N2c1cc(Cl)cc(Cl)c1` registered a Kd in [1] of 150 nM. This lies in the sub-micromolar range.

Consider `CC(=O)OCCCS(=O)(=O)c1cnc2n1[C@](C)(Cc1ccc(Br)cc1)C(=O)N2c1cc(Cl)cc(Cl)c1`, for which the Kd worked out at 10 nM in data set [1] and 40 nM in data set [3]. The IC50 in data set [4] is 370 nM; in the data set on Cell line [5], 7000 nM.

On to `C[C@]1(Cc2ccc(Br)cc2)C(=O)N(c2cc(Cl)cc(Cl)c2)c2nccn21`, for which the Kd in data set [1] is more than 7000 nM.

Turning to `C[C@@]1(Cc2ccc(Br)cc2)C(=O)N(c2cc(Cl)cc(Cl)c2)c2ncc(S(=O)(=O)N3CCCCC3)n21`, in data set [1], binding was put at a Kd of 50 nM.

Regarding `COc1cnc2n1C(C)(Cc1ccc(Br)cc1)C(=O)N2c1cc(Cl)cc(Cl)c1` (centres undefined), in [1], binding was characterised by a dissociation constant (Kd) of 360 nM.

In turn, `CC1(Cc2ccc(Br)cc2)C(=O)N(c2cc(Cl)cc(Cl)c2)c2ncc(Br)n21` (centres undefined) came in with a Kd in data set [1] of 180 nM.

`CC1(Cc2ccc(Br)cc2)C(=O)N(c2cc(Cl)cc(Cl)c2)c2nc(C#N)cn21` (centres undefined): the Kd in [1] turned out to be 280 nM.

The compound `C[C@@]1(Cc2ccc(Br)cc2)C(=O)N(c2cc(Cl)cc(Cl)c2)c2ncc(S(C)(=O)=O)n21` registered a Kd in data set [1] of 50 nM. In addition, the Cmax worked out at 14400 ng/mL in [11] and 2800 ng/mL in data set [12]. Further, in [6], 260 nM corresponded to half-maximal inhibition (IC50).

With `CN1C(=O)N(c2cc(Cl)cc(Cl)c2)C(=O)[C@@]1(C)Cc1ccc(Br)cc1`, inhibition in data set [13] was half-maximal at 240 nM (IC50). For the same compound, the Activity in the data set with Cell line [8] was found to be 141 pM/min/mg.

With `C[C@@]1(Cc2ccc(Br)cc2)C(=O)N(c2cc(Cl)cc(Cl)c2)c2ncc(S(=O)(=O)N3CCCC(O)C3)n21` (some centres undefined), in data set [1], binding was put at a Kd of 70 nM.

Regarding `C[C@@]1(Cc2ccc(Br)cc2)C(=O)N(c2cc(Cl)cc(Cl)c2)c2ncc(S(=O)(=O)N3CCC(=O)CC3)n21`, the Kd in [1] came out at 10 nM; in [3], 300 nM. Further, the IC50 in the data set listed under Mus musculus is 5500 nM; in [4], 250 nM; in the data set on Cell line [5], 5500 nM.

In turn, `CC1(Cc2ccc(Br)cc2)C(=O)N(c2cc(Cl)cc(Cl)c2)c2nccn21` (racemic) yielded a Kd in [1] of 380 nM. In other words, the sub-micromolar range.

These data come from ChEMBL document CHEMBL1138790, “Second-generation lymphocyte function-associated antigen-1 inhibitors: 1H-imidazo[1,2-alpha]imidazol-2-one derivatives” (J Med Chem, 2004).
